pIC50, pKi: −log10 of the molar value. Values after ≈ are worked out from the molar mass of the structure shown. Active and inactive are the calls of the source. No cut-off for these calls is given here.
How the values were obtained:
[1] = species on record: Homo sapiens; assay: Selectivity ratio of Ki for human OX1R expressed in CHOK1 cell membranes to Ki for human OX2R expressed in CHOK1 cell membranes; assay type: cell-based
How it was run: (§1)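 Radioligand competition binding used membranes from CHO-K1 cells overexpressing human OX1R or OX2R. […] The selectivity ratio is OX1R Ki divided by OX2R Ki.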

[2] = species on record: Homo sapiens; assay: Selectivity ratio of IC50 for human OX1R expressed in CHOK1 cells to IC50 for human OX2R expressed in CHOK1 cells by FLIPR assay; assay type: cell-based
[3] = system: OX2R knockout mouse (Mus musculus); assay: Sleep promoting activity in OX2R knockout mouse assessed as increase in NREM sleep at 30 mg/kg, po administered in late active phase for 5 consecutive days by electroencephalogram/electromyogram analysis
[4] = system: Rattus norvegicus; assay: Sleep promoting activity in rat assessed as increase in REM sleep at 0.5 to 3 mg/kg, po administered in mid active phase for 3 consecutive days by electroencephalogram/electromyogram analysis; assay type: functional, organism-based
How it was run: (§2)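 Rats carried implanted radio-telemetry devices for EEG/EMG polysomnography. Oral doses were 0.5 (n=16), 1 (n=14) or 3 mg/kg (n=12) versus vehicle (20% vitamin E TPGS). Dosing was at ZT18:00 (6 h after lights off) on 3 consecutive days in a balanced cross-over. Active wake, NREM and REM time was scored in 30-min bins, and all treatment days were averaged over 24 h.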

[5] = system: OX2R knockout mouse (Mus musculus); assay: Sleep promoting activity in OX2R knockout mouse assessed as attenuation of active wake at 30 mg/kg, po administered in late active phase for 5 consecutive days by electroencephalogram/electromyogram analysis
[6] = system: Rattus norvegicus; assay: Sleep promoting activity in rat assessed as increase in NREM sleep at 0.5 to 3 mg/kg, po administered in mid active phase for 3 consecutive days by electroencephalogram/electromyogram analysis; assay type: functional, organism-based; how it was run: as §2
[7] = biological target: T1, Orexin/Hypocretin receptor type 1 (Homo sapiens, UniProt O43613); assay: Antagonist activity at human OX1R expressed in CHOK1 cells assessed as reduction in orexin A-induced calcium flux preincubated followed by orexin A addition by FLIPR assays; assay type: functional, cell-based
T1 sequence (O43613 whole entry): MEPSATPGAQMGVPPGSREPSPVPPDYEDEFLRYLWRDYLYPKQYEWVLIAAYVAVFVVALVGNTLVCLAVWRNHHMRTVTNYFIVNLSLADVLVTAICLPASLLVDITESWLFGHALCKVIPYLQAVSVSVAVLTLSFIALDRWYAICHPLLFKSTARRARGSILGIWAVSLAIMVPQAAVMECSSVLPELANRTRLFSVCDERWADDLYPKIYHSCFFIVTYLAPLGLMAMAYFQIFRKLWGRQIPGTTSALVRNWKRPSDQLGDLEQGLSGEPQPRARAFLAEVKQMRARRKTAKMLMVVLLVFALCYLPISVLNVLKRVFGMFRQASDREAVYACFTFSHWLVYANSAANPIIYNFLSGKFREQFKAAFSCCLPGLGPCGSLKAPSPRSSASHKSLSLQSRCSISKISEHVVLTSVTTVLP

[8] = system: Mus musculus; assay: Sleep promoting activity in mouse assessed as attenuation of active wake at 30 mg/kg, po administered in late active phase for 5 consecutive days measured up to 1.5 hrs post dose by electroencephalogram/electromyogram analysis
[9] = system: Rattus norvegicus; assay: Sleep promoting activity in po dosed rat assessed as attenuation of active wake administered in mid active phase for 3 consecutive days measured up to 2 hrs post dose by electroencephalogram/electromyogram analysis; assay type: functional, organism-based; how it was run: as §2
[10] = system: Mus musculus; assay: Sleep promoting activity in mouse assessed as increase in REM sleep at 30 mg/kg, po administered in late active phase for 5 consecutive days by electroencephalogram/electromyogram analysis
[11] = system: Mus musculus; assay: Sleep promoting activity in mouse assessed as increase in NREM sleep at 30 mg/kg, po administered in late active phase for 5 consecutive days by electroencephalogram/electromyogram analysis
[12] = Solubility of the compound in pH 6.5 FASSIF at 0.1 mg/ml after 15 mins by reverse-phase chromatography; assay type: physicochemical; settings: fasted state simulated intestinal fluid (FaSSIF)
How it was run: (§3)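 Compound at […] was stirred at 80 rpm in SGF (0.01 N HCl, 0.9 wt.% NaCl, pH 1.8) or FASSIF (3 mM sodium taurocholate, 0.75 mM lecithin, 100 mM NaCl, NaOH/NaH₂PO₄, pH 6.5). It was then centrifuged at 14k rpm for 15 min.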

[13] = biological target: T2, Orexin receptor type 2 (Homo sapiens, UniProt O43614); assay: Antagonist activity at human OX2R expressed in CHOK1 cells assessed as reduction in orexin A-induced calcium flux preincubated followed by orexin A addition by FLIPR assays; assay type: functional, cell-based
T2 sequence (O43614 whole entry): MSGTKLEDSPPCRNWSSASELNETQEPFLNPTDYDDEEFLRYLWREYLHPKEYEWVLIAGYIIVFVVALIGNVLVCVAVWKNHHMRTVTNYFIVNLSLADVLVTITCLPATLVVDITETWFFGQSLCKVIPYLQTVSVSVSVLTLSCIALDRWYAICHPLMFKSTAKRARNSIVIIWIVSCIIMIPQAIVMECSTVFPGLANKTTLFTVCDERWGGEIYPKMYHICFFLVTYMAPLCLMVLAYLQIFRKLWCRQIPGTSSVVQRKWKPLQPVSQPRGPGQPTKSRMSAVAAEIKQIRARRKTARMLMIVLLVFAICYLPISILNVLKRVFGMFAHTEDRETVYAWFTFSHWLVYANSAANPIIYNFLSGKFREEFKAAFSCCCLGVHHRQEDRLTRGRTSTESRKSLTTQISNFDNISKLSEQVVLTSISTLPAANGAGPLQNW

[14] = Solubility of the compound in pH 1.8 SGF at 0.1 mg/ml after 15 mins by reverse-phase chromatography; assay type: physicochemical; settings: simulated gastric fluid (SGF); how it was run: as §3
[15] = biological target: T1, Orexin/Hypocretin receptor type 1; assay: Displacement of [3H](S)-N-(biphenyl-2-yl)-1-(2-(1-methyl-1H-benzo[d]imidazol-2-ylthio)acetyl)pyrrolidine-2-carboxamide from human OX1R expressed in CHOK1 cell membranes
How it was run: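 Radioligand competition binding used membranes from CHO-K1 cells overexpressing human OX1R or OX2R. The selectivity ratio is OX1R Ki divided by OX2R Ki.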

[16] = biological target: T2, Orexin receptor type 2; assay: Displacement of [3H](S)-N-(2-(1H-pyrrol-1-yl)phenyl)-1-(2-(1-methyl-1H-benzo[d]imidazol-2-ylthio)acetyl)pyrrolidine-2-carboxamide from human OX2R expressed in CHOK1 cell membranes; how it was run: as §1
[17] = biological target: T3, Nuclear receptor subfamily 1 group I member 2 (Homo sapiens, UniProt O75469); assay: Inhibition of PXR (unknown origin); assay type: ADME
T3 sequence (O75469 whole entry): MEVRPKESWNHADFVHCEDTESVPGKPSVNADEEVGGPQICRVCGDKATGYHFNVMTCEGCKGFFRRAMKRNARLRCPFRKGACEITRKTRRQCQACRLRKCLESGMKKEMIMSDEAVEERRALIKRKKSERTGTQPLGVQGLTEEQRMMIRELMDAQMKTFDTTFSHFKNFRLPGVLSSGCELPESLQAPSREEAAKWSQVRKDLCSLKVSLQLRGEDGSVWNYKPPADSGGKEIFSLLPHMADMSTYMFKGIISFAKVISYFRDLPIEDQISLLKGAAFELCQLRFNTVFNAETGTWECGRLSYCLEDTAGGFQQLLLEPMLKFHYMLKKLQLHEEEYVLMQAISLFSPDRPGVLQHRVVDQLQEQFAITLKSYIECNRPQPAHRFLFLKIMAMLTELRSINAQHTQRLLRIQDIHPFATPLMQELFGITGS

[18] = Time-dependent inhibition of CYP450 (unknown origin); assay type: ADME; settings: human

SMILES | Ratio Ki [1] | Ratio IC50 [2] | pIC50 [7] | pKi [15] | pKi [16] | also measured
COC(=O)c1ccnc(O[C@@H]2CC[C@@H](C)N(C(=O)c3ccccc3-n3nccn3)C2)c1 | 80 | 82 | – | – | – | –
C[C@@H]1CC[C@@H](Oc2cc(C#N)ccn2)CN1C(=O)c1ccccc1-n1nccn1 | 518 | 295 to 356 | 5.42 to 5.49 | – | – | Activity [3]: inactive; Activity [4]: Active; Activity [5]: inactive; Activity [6]: Active; Activity [8]: Active; Activity [9]: Dose-dependent effect; Activity [10]: Active; Activity [11]: Active; solubility at 0.25 h [12]: 13.5 µg/mL (≈ 34.8 µM); pIC50 [13]: 7.89 to 8.05; solubility at 0.25 h [14]: 13.7 µg/mL (≈ 35.3 µM)
COC(=O)c1cccnc1S[C@@H]1CC[C@@H](C)N(C(=O)c2ccccc2-n2nccn2)C1 | 8 | 2 | – | 8.20 | 9.10 | –
C[C@@H]1CC[C@@H](Sc2cc(C#N)ccn2)CN1C(=O)c1ccccc1-n1nccn1 | 191 | 109 | – | 6.49 | 8.77 | pIC50 [13]: 7.89
CCOc1ccccc1C(=O)N1C[C@H](Oc2nccc(C#N)c2C)CC[C@H]1C | 849 | 350 | 5.68 | – | – | inhibition (INH) [17]: Active
CC(=O)Nc1cc(C(=O)N2C[C@H](Oc3nccc(C#N)c3C)CC[C@H]2C)c(-c2ccccc2)cn1 | 14 | 2 | 7.15 | 8.00 | 9.15 | pIC50 [13]: 7.42
Cc1c(C#N)ccnc1O[C@@H]1CC[C@@H](C)N(C(=O)c2ccccc2N2CCCC2)C1 | 232 | 107 | 5.51 | – | – | TDI [18]: Active
Cc1c(C#N)ccnc1O[C@@H]1CC[C@@H](C)N(C(=O)c2ccc(Br)nc2-n2nccn2)C1 | 326 | > 345 | < 5.00 | – | – | –
COC(=O)c1c(C#N)ccnc1O[C@@H]1CC[C@@H](C)N(C(=O)c2ccccc2-n2nccn2)C1 | 112 | 39 | – | – | 9.30 | –
COc1ccc(C(=O)N2C[C@H](Oc3nccc(C#N)c3C)CC[C@H]2C)c(C2CC2)n1 | – | – | – | – | – | TDI [18]: Active
COc1ccc(C(=O)N2C[C@H](Oc3nccc(C#N)c3C)CC[C@H]2C)c(-n2nccn2)n1 | 1190 | 282 | 5.23 | – | – | inhibition (INH) [17]: Active
C[C@@H]1CC[C@@H](Nc2cc(C#N)ccn2)CN1C(=O)c1ccccc1-n1nccn1 | 319 | 60 | 5.76 | 6.54 | 9.05 | –

Reference: ChEMBL document CHEMBL3997828, “Investigation of orexin-2 selective receptor antagonists: Structural modifications resulting in dual orexin receptor antagonists” (Bioorg Med Chem Lett, 2017)
